# CHRM1 PAM: potentiates human M1 receptor response to acetylcholine | activation, % at 3 µM | hit rate 0.088% among 360,000 | CHO-K1 hM1, Fluo-8 calcium fluorescence, ACh EC20; 0% = ACh EC20, 100% = maximal ACh | AID 588819; in the data active = activation above about 19%, passing the limit was not always enough
# Target sequence (P11229 whole entry, looked up): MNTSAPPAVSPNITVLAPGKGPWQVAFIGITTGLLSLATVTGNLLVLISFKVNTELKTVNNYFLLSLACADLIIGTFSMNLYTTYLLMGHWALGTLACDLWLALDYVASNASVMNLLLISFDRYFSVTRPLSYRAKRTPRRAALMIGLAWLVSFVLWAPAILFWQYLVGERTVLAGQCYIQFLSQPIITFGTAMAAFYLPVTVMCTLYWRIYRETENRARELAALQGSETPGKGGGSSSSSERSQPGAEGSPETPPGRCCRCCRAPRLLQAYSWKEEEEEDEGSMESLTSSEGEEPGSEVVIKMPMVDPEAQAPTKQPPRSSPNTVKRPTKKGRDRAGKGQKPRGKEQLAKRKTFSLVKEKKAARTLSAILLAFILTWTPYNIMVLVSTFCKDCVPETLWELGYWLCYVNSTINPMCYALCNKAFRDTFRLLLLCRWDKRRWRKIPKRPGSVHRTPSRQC
# M1 antag: human CHRM1 antagonism; P11229; inhibition, % at 3 µM; AID 588852; CHO-K1 hM1, Fluo-8 calcium fluorescence, ACh EC80 antagonist; hit rate 1.3% among 360,000;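 active = percent inhibition above its own plate's cutoff, namely the mean of that plate's compound wells plus 3 SD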;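 note: peak over basal fluorescence ratio during 140 s after agonist addition; 0% = ACh EC80 plus DMSO and 100% = DMSO alone without agonist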
# TAAR1 antag: human TAAR1 antagonism | AID 624466 | inhibition, % at 3 µM | hit rate 1.5% among 360,000 | CHO RD-HGA16 TAAR1, Fluo-8 calcium fluorescence, antagonist | Q96RJ0;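 active = inhibition above a per-plate cutoff, the mean inhibition of test compounds on that plate plus 3 SD, cut at about 49% in these data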;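 note: 0% = DMSO plus EC80 beta-PEA response and 100% = DMSO alone without agonist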
#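 Test system – hTAAR1-expressing CHO RD-HGA16 cells, Gα16-coupled · Reagent – β-PEA at EC80 concentration, post-compound challenge · Compound dosing – 3 µM, single point · Timing – 140 s kinetic read after compound, 140 s after agonist · Detection – Fluo-8 intracellular calcium dye fluorescence, real-time kinetic reads · Control set – DMSO and EC80 PEA controls · Repeats – n of 1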
# M1 ag: human M1 muscarinic receptor agonism; P11229; hit rate 0.33% among 360,000; activation, % at 3 µM; AID 588814; CHO-K1 hM1, Fluo-8 calcium fluorescence, agonist mode; 0% DMSO, 100% acetylcholine EC100;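 active = activation above the run's mean compound activation plus 3 SD, cut at about 16% in these data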;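 note: peak over basal fluorescence ratio within a 140 s kinetic read after compound addition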
# TAAR1 agonist: agonists of human TAAR1; Q96RJ0; activation, % at 3 µM; CHO RD-HGA16 TAAR1, Fluo-8 calcium fluorescence; vehicle wells 0%, saturating PEA agonist 100%; hit rate 0.99% among 360,000;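 active = activation above the mean activation of all test compounds in the run plus 3 SD, cut at about 38% in these data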
#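 test system = CHO RD-HGA16 cells carrying human TAAR1 plus Gα16 | schedule = 17-24 h seeding, 75 min 37 °C dye, 30 min RT | compound dosing = 3 µM single concentration | control set = DMSO and PEA EC100 | replicates = n 1 | signal = Fluo-8 fluorescence, 5 s baseline then 140 s kinetic read | measure = percent activation vs PEA EC100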
# HTR2A ag: agonists of mouse serotonin 5-HT2A receptor (HTR2A); activation, % at 7.6 µM; P35363; CHO-K1 mHTR2A beta-arrestin complementation, luminescence; percent of 30 µM serotonin response; hit rate 0.66% among 360,000;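 active = activation above a run cutoff, the mean activation of all tested compounds plus 3 SD, cut at about 14% in these data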;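 note: 0% = plate median of compound wells and 100% = 30 µM serotonin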
# An asterisk follows results filed as active; · = not tested or not shown. Shown are actives, neighbours in structure and some others; about 3.9% of the full set was active somewhere.
SMILES,CHRM1 PAM,M1 antag,TAAR1 antag,M1 ag,TAAR1 agonist,HTR2A ag
CCOc1cc(CNCC(C)C)cc(Cl)c1OCc1ccccc1,-3,-1,-18,-8,16,-2
Cc1cc2c(c(=O)o1)[C@@]1(C(=O)N(C)c3c(Br)cccc31)C1=C(CCCC1=O)O2,·,·,-20,·,1,·
Cc1ccccc1CN(C)Cc1cc(=O)oc2c(C)c(C)ccc12,0,2,51*,-5,-1,-3
CC(=O)NCc1ccc(C(=O)O)cc1,6,-23,-16,-1,1,0
COC(=O)c1ccc(CN2CCC(CO)(CCOc3ccccc3)CC2)cc1,-16,77*,10,14,1,-4
COc1ccc(NC(=O)CSc2nccn2Cc2ccc(F)cc2)cc1,15,-13,-18,0,-1,1
CC(C)CNC(=O)CCc1nc(-c2ccccc2)no1,4,-12,-25,-1,7,-4
Cc1cc(N2CCNC[C@H]2C)ccc1N1C[C@@H](C)O[C@@H](C)C1,·,·,9,·,2,·
COc1ccc(/C=C(/C(=O)c2cccs2)N2C=CC=CC2=C(C#N)C#N)cc1,0,-1,56*,-9,22,-1
COc1cc(/C=C2\SC(=S)N(NC(=O)c3cccc(O)c3)C2=O)ccc1O,-6,23,27,16*,23,1
CCn1c2ccccc2c2cc(NC(=O)CC(C)=O)ccc21,8,-4,7,-10,0,-1
CCOC(=O)C1CCN(C(=O)COC(=O)/C=C/c2ccccc2)CC1,12,-10,13,5,2,-2
COc1ccc(-c2cc(C(=O)Nc3cc(S(=O)(=O)N4CCOCC4)ccc3N3CCOCC3)c3ccccc3n2)cc1,-4,21,54*,-1,21,5
COc1ccc(C(=O)C2CCCN(Cc3ccc4nonc4c3)C2)cc1F (stereo not drawn),-11,14,-34,-5,-2,-2
CCOC(=O)c1ccc(NC(=O)c2cn(-c3ccccc3)nc2-c2ccncc2)cc1,-14,20,62*,1,5,4
c1ccc(-c2ccccc2OCCCCN2CCCCCC2)cc1,-26,35*,3,-9,15,-5
CCc1ccccc1NC(=O)C1CCN(S(C)(=O)=O)CC1,6,-14,-24,-1,2,-2
COc1cc(C(=O)NC(=S)NNC(=O)c2cnccn2)cc(OC)c1OC,2,-3,-5,-5,5,4
Cc1ccsc1C(=O)N1CCCC(N(C)Cc2ccccc2)C1 (stereo not drawn),14,-16,-3,-6,0,-4
CCN(CC)S(=O)(=O)c1ccc(N2Cc3ccccc3C2=N)cc1,-9,30*,8,-3,2,4
CCn1c(SCc2ccccc2)nnc1-c1ccc(S(=O)(=O)N2CCCCC2)cc1,-12,27*,21,-2,9,0
COCCCNC(=O)CSc1nc2ccccc2c(=O)n1CCc1ccc(S(N)(=O)=O)cc1,-8,17,57*,-2,10,4
Cc1ccc(S(=O)(=O)n2c(N)nc3cc(C)c(C)cc32)cc1,-20,20*,-6,-11,11,0
Cn1cc([C@]2(O)C(=O)Nc3ccc(OC(F)(F)F)cc32)c2ccccc21,·,·,40,·,41*,3
CC(C)(C#CCN1CCCCC1)OCCOC(c1ccccc1)c1ccccc1,-26,99*,-18,-9,0,-10
SMILES,CHRM1 PAM,M1 antag,TAAR1 antag,M1 ag,TAAR1 agonist,HTR2A ag
Cc1sc2ncnc(NCC(c3ccco3)N(C)C)c2c1C (stereo not drawn),-18,38*,-19,-4,5,-4
C[C@@H]1C=CCCO[C@]12C(=O)Nc1ccccc12,·,·,-6,·,0,·
COC(=O)c1cc(NC(=O)Nc2cccc(Cl)c2)ccc1Cl,-17,32*,60*,4,10,0
CC(=O)c1cn(CCOc2cc(C)ccc2C)c2ccccc12,-10,26*,27,2,3,1
CN(NS(=O)(=O)c1ccccc1)C(=O)c1ccccc1,7,-8,-27,-2,3,-4
O=C(O)c1cccc(S(=O)(=O)Nc2ccccc2N2CCOCC2)c1,-9,54*,-12,-3,-2,1
CNc1cncc(-c2ccoc2)n1,2,-10,-4,-3,3,5
O=C(COC(=O)c1c[nH]c(=O)[nH]c1=O)Nc1ccccc1F,9,-4,-26,0,1,-3
COc1ccc(NS(=O)(=O)c2cccc(C(=O)NCc3ccccc3CN3CCOCC3)c2)cc1,-6,6,16,23*,6,-19
CCCCn1nnnc1C(c1ccnc2ccccc12)N1CCN(C/C=C/c2ccccc2)CC1 (stereo not drawn),-27,80*,-14,-6,2,-4
COc1ccc(NC(=O)C2CCCCN2S(=O)(=O)c2ccccc2)cc1S(=O)(=O)N1CCOCC1 (stereo not drawn),-8,13,58*,-3,21,-4
Cc1ccc(CN2CCNC(=O)C2CC(=O)N(C)C2CCCCC2)o1 (stereo not drawn),0,8,-1,-4,-1,-3
Cn1c(=O)c2c(nc(N3CCc4ccccc4C3)n2Cc2ccccc2F)n(C)c1=O,3,-5,-14,-6,11,-5
CC[C@@H](C)[C@@H]1CN([C@@H](C)CN2CCC[C@H]2CN2C(N)=NC[C@@H]2Cc2ccccc2)C(=N)N1CCCC1CCCC1,-31,76*,-4,-10,12,-11
O=C(NC1CC1)c1cccc2c1C(=O)c1ccc(N3CCC(Cc4ccccc4)CC3)cc1S2(=O)=O,-11,26,78*,21*,46*,3
C=CCN=C1NC(c2ccccc2C(F)(F)F)C(C(=O)OC)=C(C)N1Cc1ccc(C(F)(F)F)cc1 (stereo not drawn),·,·,-3,·,3,·
O=C(Nc1nccs1)C1CCCN(S(=O)(=O)c2cccc3cccnc23)C1 (stereo not drawn),-8,-1,50*,1,11,3
Cn1c(=O)[nH]c(=O)c2c1nc1n2CCCN1Cc1ccccc1,15,-18,-29,-2,0,3
Cn1c2ccccc2c(=O)c2cc(C#Cc3ccc(N)cc3)ccc21,-8,11,49*,-1,13,0
